Measured values as given in ChEMBL document CHEMBL2331099, “Design, synthesis and aromatase inhibitory activities of novel indole-imidazole derivatives” (Bioorg Med Chem Lett, 2013).

Columns and labels:
Aromatase [1] = molecular target: T1, Aromatase (Homo sapiens, UniProt P11511); test: Ratio of letrozole IC50 to compound IC50 for human placental microsome aromatase
T1 sequence (P11511 whole entry): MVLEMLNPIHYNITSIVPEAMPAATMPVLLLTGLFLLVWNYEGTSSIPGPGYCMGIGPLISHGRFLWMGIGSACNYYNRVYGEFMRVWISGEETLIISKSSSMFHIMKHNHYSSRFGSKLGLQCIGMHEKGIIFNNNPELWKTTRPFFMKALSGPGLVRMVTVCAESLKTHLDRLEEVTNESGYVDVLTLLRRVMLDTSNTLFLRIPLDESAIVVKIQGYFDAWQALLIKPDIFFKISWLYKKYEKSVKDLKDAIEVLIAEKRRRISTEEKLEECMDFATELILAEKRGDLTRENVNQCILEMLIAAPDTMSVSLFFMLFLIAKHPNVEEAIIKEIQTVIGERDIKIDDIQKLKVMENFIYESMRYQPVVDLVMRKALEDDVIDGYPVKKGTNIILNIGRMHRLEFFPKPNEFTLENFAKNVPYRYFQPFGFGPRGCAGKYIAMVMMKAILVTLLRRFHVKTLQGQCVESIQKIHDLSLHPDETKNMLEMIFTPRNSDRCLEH
In short: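 Both IC50s come from the human placental microsome aromatase assay with estrone measured by ELISA. Each IC50 is the mean of at least three experiments, each run in triplicate.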

Aromatase [2] = molecular target: T1, Aromatase; test: Inhibition of human placental microsome aromatase after 30 mins by ELISA
In short: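 Aromatase (P450 arom) source: human placental microsomes. Activity read as estrone formed, quantified by a commercial estrone enzyme immunoassay (ELISA). Values are means of at least three experiments, each run in triplicate.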

Row | Compound | Ratio IC50 (Aromatase [1]) | IC50 (Aromatase [2]) [µM]
1 | COc1ccc(-n2c(Cn3ccnc3)cc3ccc(Cl)cc32)cc1 | 0.0813 | 0.203
2 | COc1ccc2cc(Cn3ccnc3)n(-c3ccc(F)cc3)c2c1 | 0.3378 | 0.0489
3 | Cc1ccc2cc(Cn3ccnc3)n(-c3ccc(C#N)cc3)c2c1 | 0.612 | 0.027
4 | Cc1ccc2cc(Cn3ccnc3)n(-c3ccccc3)c2c1 | 0.7728 | 0.0214
5 | COc1ccc(-n2c(Cn3ccnc3)cc3ccc(C)cc32)cc1 | 0.1192 | 0.139
6 | COc1ccc(-n2c(Cn3ccnc3)cc3ccccc32)cc1 | 0.2137 | 0.0774
